ChEMBL document CHEMBL4152233, “Design, synthesis and anthelmintic activity of 7-keto-sempervirol analogues” (Eur J Med Chem, 2018)
Calls of active or inactive are those of the source.

What was measured:
Schistosoma mansoni [1] = experiment: Antischistosomal activity against female adult stage of Schistosoma mansoni assessed as loss of spinous tubercles natural shape at 25 uM after 72 hrs by osmium tetroxide staining-based scanning electron microscopic method; type: functional, organism-based
Fasciola hepatica [2] = experiment: Antifasciola activity against immature stage of Fasciola hepatica Italian assessed as exposure of basal lamina at 13.3 uM after 72 hrs by osmium tetroxide staining-based scanning electron microscopic method; type: functional, organism-based
Fasciola hepatica [3] = experiment: Antifasciola activity against adult stage of Fasciola hepatica Italian assessed as decoration of ventral surface by swollen tegumantal ridges and smaller spines at 40 uM after 72 hrs by osmium tetroxide staining-based scanning electron microscopic method; type: functional, organism-based
[4] = Selectivity index, ratio of IC50 for MDBK cells to IC50 for antischistosomal activity against schistosomula of Schistosoma mansoni assessed as effect on parasite phenotype; type: toxicity; conditions: cattle, read-out: Ratio IC50
In short: (§1)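 Selectivity index was calculated as the CC50 from the HepG2 or MDBK MTT assay divided by the schistosomula phenotype or motility IC50 from the 72 hr image-based screen.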

[5] = Selectivity index, ratio of IC50 for human HepG2 cells to IC50 for antischistosomal activity against schistosomula of Schistosoma mansoni assessed as effect on parasite motility; type: toxicity; conditions: read-out: Ratio IC50; in short: as §1
[6] = Cytotoxicity against human HepG2 cells after 24 hrs by MTT assay; type: cell-based
In short: (§2)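 Cells were grown to about 80% confluence (HepG2 in BME, MDBK in EMEM, each with 10% FBS). They were seeded at 2.5 x10^4 per well and rested 24 hr, then exposed 24 hr to compound at 100–0.01 µM (1.25% DMSO). Controls were DMSO and 1% Triton X-100. Viability was read by MTT, and CC50 came from dose-response curves run in triplicate.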

Fasciola hepatica [7] = experiment: Antifasciola activity against immature stage of Fasciola hepatica Italian assessed as sloughing of tegument at 13.3 uM after 72 hrs by osmium tetroxide staining-based scanning electron microscopic method; type: functional, organism-based
Schistosoma mansoni [8] = experiment: Antischistosomal activity against adult stage of Schistosoma mansoni assessed as effect on parasite motility after 72 hrs by microscopic method; type: functional, organism-based
In short: (§3)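 Mice were infected percutaneously with 200 cercariae, and adults were recovered by portal perfusion at seven weeks. Three worm pairs per well in modified DMEM with 10% FCS were given compound at 50, 25, 12.5 and 6.25 µM final (0.3% DMSO) for 72 hr at 37 °C, 5% CO2. Controls were DMSO and auranofin. Worms were scored manually by microscopy at 24, 48 and 72 hr. Experiments were run in duplicate.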

[9] = Selectivity index, ratio of IC50 for human HepG2 cells to IC50 for antischistosomal activity against schistosomula of Schistosoma mansoni assessed as effect on parasite phenotype; type: toxicity; conditions: read-out: Ratio IC50; in short: as §1
Schistosoma mansoni [10] = experiment: Antischistosomal activity against schistosomula of Schistosoma mansoni at 1 uM by throughput high content image analysis; type: functional, organism-based
[11] = Cytotoxicity against MDBK cells after 24 hrs by MTT assay; type: cell-based, Bos taurus; conditions: cattle; in short: as §2
Fasciola hepatica [12] = experiment: Antifasciola activity against immature stage of Fasciola hepatica Italian assessed as effect on parasite motility after 72 hrs; type: functional, organism-based
Fasciola hepatica [13] = experiment: Antifasciola activity against newly excysted juveline stage of Fasciola hepatica Italian assessed as effect on parasite motility after 72 hrs; type: functional, organism-based
In short: (§4)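 NEJs came from Italian-strain metacercariae, excysted either by pepsin/HCl or by needle rupture, then 1 hr in sodium tauroglycocholate. They were plated at 25 per well in RPMI-1640 with 1% FCS. Screening was at 25 and 12.5 µM, then titration from 10 to 0.625 µM (0.16% DMSO). Controls were DMSO and 10 µM triclabendazole. Motility and phenotype were scored at 72 hr, with IC50 from dose-response curves.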

Schistosoma mansoni [14] = experiment: Antischistosomal activity against adult stage of Schistosoma mansoni assessed as appearance of abnormal shaped eggs at 6.25 uM after 72 hrs by fluorescence microscopic method; type: functional, organism-based
In short: (§5)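 Adult worm pairs from infected MF-1 mice were cultured 72 hr at 37 °C, 5% CO2, in modified DMEM with 10% FCS. At 72 hr, eggs were collected from each well, counted, pelleted at 200 x g, fixed in 10% formaldehyde in PBS, and viewed under natural light and a GFP filter.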

[15] = Selectivity index, ratio of IC50 for MDBK cells to IC50 for newly excysted juveline stage of Fasciola hepatica Italian assessed as effect on parasite motility; type: toxicity; conditions: cattle, read-out: Ratio IC50
In short: (§6)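 Selectivity index was calculated as the CC50 from the HepG2 or MDBK MTT assay divided by the F. hepatica NEJ phenotype or motility IC50 from the 72 hr manual scoring assay.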

Schistosoma mansoni [16] = experiment: Antischistosomal activity against adult stage of Schistosoma mansoni assessed as irregular auto-fluorescence of eggs at 6.25 uM after 72 hrs by fluorescence microscopic method; type: functional, organism-based; in short: as §5
Schistosoma mansoni [17] = experiment: Antischistosomal activity against male adult stage of Schistosoma mansoni assessed as tegumental disruption throughtout the whole body at 25 uM after 72 hrs by osmium tetroxide staining-based scanning electron microscopic method; type: functional, organism-based
Schistosoma mansoni [18] = experiment: Antischistosomal activity against adult stage of Schistosoma mansoni assessed as effect on parasite motility up to 12.5 uM after 72 hrs by microscopic method; type: functional, organism-based; in short: as §3
Schistosoma mansoni [19] = experiment: Antischistosomal activity against schistosomula of Schistosoma mansoni assessed as effect on parasite phenotype by throughput high content image analysis; type: functional, organism-based
In short: (§7)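 Puerto Rican (NMRI) strain cercariae were mechanically transformed to schistosomula. About 120 larvae were co-cultured with compound for 72 hr at 37 °C, 5% CO2, at 0.625% DMSO final. Controls were DMSO and auranofin. Motility and phenotype were scored by automated image analysis, with a hit threshold of ≤-0.15 (phenotype) and ≤-0.35 (motility) in ≥70% of larvae. Runs were in duplicate, and IC50 was estimated from dose-response curves.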

Schistosoma mansoni [20] = experiment: Antischistosomal activity against schistosomula of Schistosoma mansoni assessed as effect on parasite motility by throughput high content image analysis; type: functional, organism-based; in short: as §7
Schistosoma mansoni [21] = experiment: Antischistosomal activity against adult stage of Schistosoma mansoni assessed as appearance of smaller eggs at 6.25 uM after 72 hrs by fluorescence microscopic method; type: functional, organism-based; in short: as §5
Schistosoma mansoni [22] = experiment: Antischistosomal activity against adult stage of Schistosoma mansoni assessed as loss of lateral spine in eggs at 6.25 uM after 72 hrs by fluorescence microscopic method; type: functional, organism-based; in short: as §5
Schistosoma mansoni [23] = experiment: Antischistosomal activity against schistosomula of Schistosoma mansoni at 10 uM by throughput high content image analysis; type: functional, organism-based; in short: as §7
Fasciola hepatica [24] = experiment: Antifasciola activity against newly excysted juveline stage of Fasciola hepatica Italian assessed as effect on parasite phenotype after 72 hrs; type: functional, organism-based; in short: as §4
Schistosoma mansoni [25] = experiment: Antischistosomal activity against adult stage of Schistosoma mansoni at 50 uM after 24 to 72 hrs by microscopic method; type: functional, organism-based; in short: as §3
Schistosoma mansoni [26] = experiment: Antischistosomal activity against female adult stage of Schistosoma mansoni assessed as tegumental disruption throughtout the whole body at 25 uM after 72 hrs by osmium tetroxide staining-based scanning electron microscopic method; type: functional, organism-based
[27] = Selectivity index, ratio of IC50 for human HepG2 cells to IC50 for newly excysted juveline stage of Fasciola hepatica Italian assessed as effect on parasite phenotype; type: toxicity; conditions: read-out: Ratio IC50; in short: as §6
Fasciola hepatica [28] = experiment: Antifasciola activity against adult stage of Fasciola hepatica Italian assessed as effect on parasite motility after 72 hrs; type: functional, organism-based
Schistosoma mansoni [29] = experiment: Antischistosomal activity against male adult stage of Schistosoma mansoni assessed as loss of spinous tubercles natural shape at 25 uM after 72 hrs by osmium tetroxide staining-based scanning electron microscopic method; type: functional, organism-based
[30] = Selectivity index, ratio of IC50 for MDBK cells to IC50 for newly excysted juveline stage of Fasciola hepatica Italian assessed as effect on parasite phenotype; type: toxicity; conditions: cattle, read-out: Ratio IC50; in short: as §6
Schistosoma mansoni [31] = experiment: Antischistosomal activity against schistosomula of Schistosoma mansoni at 25 uM by throughput high content image analysis; type: functional, organism-based; in short: as §7
Fasciola hepatica [32] = experiment: Antifasciola activity against immature stage of Fasciola hepatica Italian assessed as loss of spines on ventral surface at 13.3 uM after 72 hrs by osmium tetroxide staining-based scanning electron microscopic method; type: functional, organism-based
[33] = Selectivity index, ratio of IC50 for human HepG2 cells to IC50 for newly excysted juveline stage of Fasciola hepatica Italian assessed as effect on parasite motility; type: toxicity; conditions: read-out: Ratio IC50; in short: as §6
[34] = Selectivity index, ratio of IC50 for MDBK cells to IC50 for antischistosomal activity against schistosomula of Schistosoma mansoni assessed as effect on parasite motility; type: toxicity; conditions: cattle, read-out: Ratio IC50; in short: as §1

IC50 (Schistosoma mansoni [8]): 19.9 µM
IC50 (Fasciola hepatica [12]): 10.4 µM
IC50 (Fasciola hepatica [13]): 2.5 µM
IC50 (Schistosoma mansoni [19]): 6.8 µM
IC50 (Schistosoma mansoni [20]): 6.3 µM
IC50 (Fasciola hepatica [24]): 3.2 µM
IC50 (Fasciola hepatica [28]): 28.4 µM
SMILES: CC1(C)CCC[C@]2(C)c3ccc(O)cc3CC[C@@H]12
Activity (Schistosoma mansoni [1]): Active
Activity (Fasciola hepatica [2]): Active
Activity (Fasciola hepatica [3]): Active
selectivity ratio [4]: 4.8
selectivity ratio [5]: 4.1
CC50 at 24 h [6]: 25.6 µM
Activity (Fasciola hepatica [7]): Active
selectivity ratio [9]: 3.8
Activity (Schistosoma mansoni [10]): inactive
CC50 at 24 h [11]: 32.5 µM
Activity (Schistosoma mansoni [14]): Active
selectivity ratio [15]: 13
Activity (Schistosoma mansoni [16]): Active
Activity (Schistosoma mansoni [17]): Active
Activity (Schistosoma mansoni [18]): Active
Activity (Schistosoma mansoni [21]): Active
Activity (Schistosoma mansoni [22]): Active
Activity (Schistosoma mansoni [23]): Active
Activity (Schistosoma mansoni [25]): Active
Activity (Schistosoma mansoni [26]): Active
selectivity ratio [27]: 8
Activity (Schistosoma mansoni [29]): Active
selectivity ratio [30]: 10.2
Activity (Schistosoma mansoni [31]): Active
Activity (Fasciola hepatica [32]): Active
selectivity ratio [33]: 10.2
selectivity ratio [34]: 5.2
